We go through 24 sequences from the EternaBench riboswitch data.

For the data set, the system named is MS2 coat protein. The data set can be described thus: apparent Kd, MS2 coat protein; higher = weaker binding; RNA-MaP array; FMN 200 µM where present. Summed up:
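Stalled E. coli RNA polymerase transcribed the designs on Illumina sequencing-chip clusters. SNAP-549-labelled MS2 coat protein was titrated from 0.7 or 1.5 nM, doubling to 3 µM, without and then with constant ligand, in 100 mM Tris-HCl pH 7.5, 80 mM KCl, 4 mM MgCl2, BSA, DTT, yeast tRNA and Tween-20. Per-cluster binding curves were fitted to green signal normalised to red-channel RNA signal and control-cluster median Fmax. The apparent Kd is the median of the filtered fits.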

The mark [1] stands for this setting: designed as: OFF switch for flavin mononucleotide, no ligand.
Setting [2] is: ligand present: flavin mononucleotide, designed as: OFF switch for flavin mononucleotide.
Where [3] appears, read: designed as: ON switch for flavin mononucleotide, no ligand.
Where [4] appears, read: ligand present: flavin mononucleotide, designed as: ON switch for flavin mononucleotide.

For “UUCAGCUCGUGAGGAUAUACAUGUGCUGGAAACAGCAUUAAAUUUUUCACAUGAGGAUCACCCAUGUAGAAGGCACGAGCUGAG”, the “apparent Kd” value is, setting by setting: under setting [1], 16.6 nM; under setting [2], 39.8 nM.

With “UUAGAAUUGCAAGGAUAUCUUAUUUAGAUAGUAAGAGAAGGUGCUUUAUAGUUACAUGAGGAUCACCCAUGUAUUUCUUUUUAU”, the “apparent Kd” value reads like this: under setting [3], 23.1 nM; under setting [4], 19.7 nM.

With “UGGUCAUCAUCAGGAUAUUAACAUGGGCUACAUUAAGAAGGGAUAGUGAGAUAGGAACUGAAACAUGAGGAUCACCCAUGUUGU”, the “apparent Kd” value was determined as 96.9 nM under setting [3] and 44.2 nM under setting [4].

As for “UUCUUACAUGAGGAUCACCCAUGUCAGGAUAUCUCCUCACUGCGCUUGCGCAGUGAAUAGAGAAGGGACAGGCU”, the “apparent Kd” value by setting is: under setting [1], 51.3 nM; under setting [2], 43.8 nM.

With “GUAGUAUUAAGUUCAUAAUAUAGGAUAGAAGGUGAAAAUUUGACAUGAGGAUCACCCAUGUAAUUCAAGGAUAUGUAGUAACUC”, the “apparent Kd” value reads like this: under setting [3], 97.7 nM; under setting [4], 80.1 nM.

As to “GCGAACUGUGUAGGAUAUUGAGCACUUUUGGAGCAAGAAGGACACCAAGUGCUGACUAUACAUGAGGAUCACCCAUGUUCAGCA”, the “apparent Kd” value by setting is: under setting [3], 30.9 nM; under setting [4], 17.1 nM.

“GUCGUACAAGGAUAUACGGUGAGCUGUGAGUUAUCUGGGACACAUGAGGAUCACCCAUGUAGAAGGUGUCGACA”: the “apparent Kd” value was found to be 310 nM under setting [1] and 470 nM under setting [2].

As for “GGAGCAUAUGUCAGGAUAUCGUGGUCGAUAGAUCACGAGAAGGGACAUGAGGAUCACCCAUGUCAGUCCGCUCC”, the “apparent Kd” value by setting is: under setting [1], 14.3 nM; under setting [2], 20.7 nM.

Take “GUAUUAUAGAUCCAUUUAUUCAACAUGAGGAUCACCCAUGUGCAGGAUAUCGUGUGUUUUAUAUUCGAGAAGGGCAAAUUCAUU”: the “apparent Kd” value is, setting by setting: under setting [1], 28.9 nM; under setting [2], 81.8 nM.

For “AAAAUGUCAGGAUAUGCGAAGGCGUCUGAUAGACGAGGCUAGCAGAAGGGACAUGAGGAUCACCCAUGUAAAAA”, the “apparent Kd” value under setting [1] turned out to be 52.6 nM and the “apparent Kd” value under setting [2] is 152 nM.

For “CUGAAGAGAGAAGGAUAUCACAGGAUGGAGAUCUCUGAAUAAACAUGAGGAUCACCCAUGUCCAGUGAGAAGGUCUCGGUUCCG”, the “apparent Kd” value came out at 186 nM under setting [1] and 195 nM under setting [2].

Turning to “AAAAGGUCAGGAUAUGCCCUCCUGGUGGAAAAGCCUGGUGGGCAGAAGGGACAUGAGGAUCACCCAUGUAAAAA”, the “apparent Kd” value runs as follows: under setting [1], 60.8 nM; under setting [2], 81.8 nM.

“GAGCUUGAUGAGAAGGGUUACAUGAGGAUCACCCAUGUCGACCUUGGCGUAACAGGAUAUCAUCGGGCUCUGUGCGUUGACACA”: the “apparent Kd” value runs as follows: under setting [1], 27 nM; under setting [2], 121 nM.

In the case of “GAGCGGGAAACAUGAGGAUCACCCAUGUAAAAAAUCCUCAAGUAGGAUAUGCGAAAAAAAAAAAAGCAGAAGGGCUACCCGGUC”, the “apparent Kd” value reads like this: under setting [1], 58.3 nM; under setting [2], 72.7 nM.

In the case of “AGUGUCAUCGAGAAGGCCUCAACAUGAGGAUCACCCAUGUUGCAAAAUGGGAGGAUAUCGAAAAUACAGCUACGUUUCGUAGCA”, the “apparent Kd” value was 21.9 nM under setting [3] and 5.3 nM under setting [4].

Take “GGCGAACAGGCUAACAUGAGGAUCACCCAUGUGGACUCAUGGUAGGAUAUGCUCAUCAAAGAUGAGCAGAAGGGCCGGUGAGCC”: the “apparent Kd” value reads like this: under setting [3], 54.8 nM; under setting [4], 463 nM.

Turning to “GCUGCAUAGGCAGGAUAUGCAAUAAUUCGGAUAAAAUAUAACGAAUUAACAUGAGGAUCACCCAUGUAGAAGGGCCUGUGCAGU”, the “apparent Kd” value reads like this: under setting [1], 5.95 nM; under setting [2], 5.72 nM.

For “ACAUGAGGAUCACCCAUGUAUUACAUGGUUAAGUUUAUUAACAGAAGGCGAAAUUACCACUUGAUCGAGGAUAUGUAUUCAAUU”, the “apparent Kd” value by setting is: under setting [1], 45 nM; under setting [2], 40.3 nM.

In the case of “GAAUUCUCAGGAUAUGUGCGAAGUUACAUGAGGAUCACCCAUGUUAGCCCGUGUCUUUGAGCAGAAGGGAGAGGCU”, the “apparent Kd” value is, setting by setting: under setting [1], 14 nM; under setting [2], 13.6 nM.

With “GCGGAAGGCACAGGAUAUCGUCCUUAGUUGGUACGAGAAGGGUGGCGCUGCCACAUGAGGAUCACCCAUGUGCCUUGACUAUAG”, the “apparent Kd” value under setting [3] was determined as 245 nM and the “apparent Kd” value under setting [4] turned out to be 1180 nM.

Consider “UGGCUACAUGAGGAUCACCCAUGUCAGGAUAUGCCGUUGAAUUGACAUCAACGUACGGGUAGAAGGGACUGCGU”, for which the “apparent Kd” value was determined as 39.5 nM under setting [1] and 38.8 nM under setting [2].

Turning to “CUAAAUCAUGUAGGAUAUGCAUGGCGAAGCUACGCAGAAGGACAUGAGGAUCACCCAUGUCUGUCCGACAGCGUACUGUCGGAC”, the “apparent Kd” value turned out to be 19.6 nM under setting [1] and 112 nM under setting [2].

“GGAAUACAUGAGGAUCACCCAUGUAAGGAUAUGCUGAUUAAUUAAUUAUAAUUAUGCAGCAGAAGGUACAAAGG”: the “apparent Kd” value was found to be 85.9 nM under setting [1] and 104 nM under setting [2].

For the sequence “GGGUACAUCGGAGGAUAUGAUGUAAAUACAUGAGGAUCACCCAUGUCGAUGGAGACAUCGGAGAUUGAGAAGGCCGAUGUACCG”, the “apparent Kd” value is 88.2 nM under setting [3] and 32.2 nM under setting [4].

As usually defined, the apparent Kd is a dissociation constant that holds for the conditions of the assay.
